Published values gathered from unrelated publications.
Each line is one published result; the experiments were not run side by side. In brackets after ≈: the same amount, converted by molar mass.

Structure (SMILES) | organism | test | test system | conditions | measurement | value
Cc1cc(CCCOc2c(C)cc(-c3noc(C(F)(F)F)n3)cc2C)on1 | Enterovirus | cytopathic effect, inhibitor | HeLa | – | IC50 | 0.05 µM
O=C1CC(N(OCc2ccccc2)C(=O)c2cc([N+](=O)[O-])cc(C(F)(F)F)c2)N1 (stereo not drawn) | Mycolicibacterium vaccae | microbial growth | – | – | MIC | 6.25 µM
CC1(C)S[C@@H]2[C@H](NC(=O)[C@H](N)c3ccccc3)C(=O)N2[C@H]1C(=O)O | Limosilactobacillus reuteri | microbial growth, broth dilution | ATCC23272 | – | MIC | 1 µg/mL
OC(Cn1cncn1)(Cn1cncn1)c1ccc(F)cc1F | Kluyveromyces marxianus | microbial growth, broth dilution | – | 24 h | MIC90 | 1 µg/mL (≈ 3.27 µM)
Nc1nc(-c2ccccc2)nc2[nH]nc(Nc3ccc(C(F)(F)F)cc3)c12 | Enterovirus | cytopathic effect | HeLa | – | IC50 | 4.59 µM
O=C(Nc1ccccc1-c1ccc(F)c(F)c1)c1nccnc1C(F)(F)F | Mycosphaerella arachidis | microbial growth | – | – | EC50 | 0.12 µg/mL (≈ 0.316 µM)
CCCCCCCCCCCC(=O)Oc1c(C)c(O)c(C(=O)/C=C/c2ccccc2)c(OC)c1C | Pseudomonas aeruginosa | microbial killing, broth dilution | ATCC27853 | – | MBC | > 5000 µg/mL
C=CCON(C(=O)c1cc([N+](=O)[O-])cc(C(F)(F)F)c1)C1CC(=O)N1SC (stereo not drawn) | Mycolicibacterium vaccae | microbial growth | – | – | MIC | 6.25 µM
O=C(O)c1cn(C2CC2)c2cc(N3CCNCC3)c(F)cc2c1=O | Mycolicibacterium vaccae | microbial growth | 10670 | 1000 µg/mL | inhibition zone | 21 mm
